In the EternaBench riboswitch data:

System: MS2 coat protein
Experiment: apparent Kd, MS2 coat protein; higher = weaker binding; RNA-MaP array; FMN 200 µM where present
Method in brief: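 Stalled E. coli RNA polymerase transcribed each design on Illumina sequencing-chip clusters. The clusters were titrated with SNAP-549-labelled MS2 coat protein, starting at 0.7 or 1.5 nM and doubling up to 3 µM, first without ligand and then with constant ligand, in 100 mM Tris-HCl pH 7.5, 80 mM KCl, 4 mM MgCl2, BSA, DTT, yeast tRNA and Tween-20. Green signal was normalised to red-channel RNA signal and to the control-cluster median Fmax. The apparent Kd is the median of filtered binding-curve fits made for each cluster.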

[1] = designed as: ON switch for flavin mononucleotide, no ligand
[2] = ligand present: flavin mononucleotide, designed as: ON switch for flavin mononucleotide
[3] = designed as: OFF switch for flavin mononucleotide, no ligand
[4] = ligand present: flavin mononucleotide, designed as: OFF switch for flavin mononucleotide

Sequence	apparent Kd [1] [nM]	apparent Kd [2] [nM]	apparent Kd [3] [nM]	apparent Kd [4] [nM]
GCACUUGCGUAGAAGGUACAUUAUAAUUAAUUGUAAGGAUAUACAAACAUGAGGAUCACCCAUGUAAAUGGAAUUUGCAAGUGC	6.52	6.36	–	–
GGCGUGUUAGGAUAUCGCGGCGGCGGCGUUUGUUGUUGUUGUGAGAAGGAACAUGAGGAUCACCCAUGUGUGCC	–	–	62.7	295
GGAGCACACAUUAACAUGAGGAUCACCCAUGUCUAAAGACAUGAGGAUAUGGAUCCGAAAAGGAUCCAGAAGGCAUGGUGCUCC	207	11.7	–	–
GGAUGACAAAGUCAUCCUAAACGAACAUGAGGAUCACCCAUGUAGGAUAUGGUACUCAAAGAGUACCAGAAGGACAUGUGCCUU	–	–	33.7	200
UCACGUCACCAAGGAUAUACCCGAAGAUCCAUGGUAGAAGGUGGUGACAUGAGGAUCACCCAUGUCCGCGCGGACAAGUGUGUU	–	–	118	26.7
CAUGUCCUCACAGGAUAUGCUGGACUUUGUCCAGCAGAAGGGUGUUAACAUGAGGAUCACCCAUGUGGACAUGAUAUAUUUAAG	757	66.2	–	–
UUUAUAUAGUAAGGAUAUGUAUUAUGUUUAUCAACAGAAGGUACUGACAUGAGGAUCACCCAUGUUUUAGUGUGGGCAUGUAGU	–	–	218	301
CCACUGUCAGGAUAUCGUGCAUAAGCGAUUACAUUUAUGUGCGAGAAGGGACAUGAGGAUCACCCAUGUAAUCG	–	–	528	368
CGGAAUUGUACAGGAUAUGAGGGUACCUGAGCCUCAGAAGGGUAGACCGACAUGAGGAUCACCCAUGUAUGCGGAUAACGUCCG	1180	592	–	–
GAUUCGGGAGGAUAUACAUGAGGAUCACCCAUGUAUAUAUAAUAUAUUAAAUUAUCAUGUAGAAGGUUUGGGUC	–	–	24.2	23.4
UUUGCAACAUGAGGAUCACCCAUGUAGGAUAUCGCUAUUGUAAUCAUGAAACAUGAUUACAAUAGCGAGAAGGACAUAUGCUUU	–	–	20.1	18.3
UCGAUAAGGAGAGGAUAUGGACAUGAGGAUCACCCAUGUACAUGGGAAUAUAUACUGAAUUUUUACUAGAAGGCUUACAUAUUU	–	–	16.7	13.6
GCUUGUGAAGGAUAUACUGGCGGCGUGCGCUCGGCGCGCGCACAUGAGGAUCACCCAUGUAGAAGGUCAAACGU	–	–	14.3	13.1
AAAACCAGAGGAUAUGCGCAUAGAUCAGACUUUGUUUCUUAACAUGAGGAUCACCCAUGUAGAAGGCUGUAAAA	–	–	17.3	15.4
GCAGAACAUGAGGAUCACCCAUGUCUCUAAAGUCGAGGAUAUGGGCAGGUUAUAUCCGAACCAGAAGGCGAUCUGC	127	43.8	–	–
AUCGUGAGAGGAUAUACAUGAGGAUCACCCAUGUUUCGAACACCAUGCGGUCAUUUGCGUAGAAGGCUCGUGCG	–	–	29.1	87.1
UAUUAACAUGUAGGAUAUCUGCACGAUUAGUGCAGAGAAGGACAUGAGGAUCACCCAUGUAGAUCAUAAUAAUUUAAUUUAAUU	–	–	133	422
GCUGCUUAUGAGAAGGCGAUCAUGAAACAUGAUCGAGGAUAUCAUGUAAACAUGAGGAUCACCCAUGUAUGGGUAUUAUGCAGC	374	37.6	–	–

Sequence	apparent Kd [1] [nM]	apparent Kd [2] [nM]	apparent Kd [3] [nM]	apparent Kd [4] [nM]
AUAUAUGCCCAGAAGGUGCCAGCGAGAGCUGCACAUGAGGAUCACCCAUGUUGUCGGUGACGACGCAAGGAUAUGGGCAUAUAU	24.5	7.26	–	–
GAGUGCUGAGGAUAUACAUGAGGAUCACCCAUGUGCUUCAGCUAGGAGACUAGCAUUGGUAGAAGGUAGUACUC	–	–	11.7	15.4
GUGUUGUCAGGAUAUCUUACAUAACUAUCGUUGUUACCAUUGGAGAAGGGACAUGAGGAUCACCCAUGUUAUCG	–	–	24.3	25.4
CCACUCGGUGAGAAGGCGCCGGCGUCCGCGAGGCGAGGAUAUCACAUGAGGAUCACCCAUGUGGGCAUGAAGAUUGCCACUAGG	–	–	61.3	152
AUCAGCUCGUCAGGAUAUACGUCACUGCGUCAGCAGUGUGCUAAGAUCACAUGAGGAUCACCCAUGUAGAAGGGACGAGCUGAU	–	–	5.83	22.1
CGCGCGCGUGUUAGGAUAUAUGUGUGUGGUUAUUUAUAGAAGGGACAUGAGGAUCACCCAUGUGUGUGGGCGCG	–	–	520	489
AUCUAAGAAUUAAUUGUGACAGUGAGAAGGCUAUAGUUUGUGACCGACAUGAGGAUCACCCAUGUAGAGGAUAUCACUAGCUAC	–	–	39.9	253
CUAGAAAGGACAGGAUAUCGGGAUCGAACACCCGACAUGAGGAUCACCCAUGUCGCAAAUGAUAGCGAGAAGGGUCGGACACAA	57	18.6	–	–
ACAUACUUUCGAGGAUAUCGGUGAUAAAUUUUACGAGAAGGCGAUAAAAGAUAUAAUCUUAUAGACAUGAGGAUCACCCAUGUA	30.5	27.3	–	–
GGUCCAUCAUGAGGAUAUGGCACCUUAUUGGUGCCAGAAGGCAUGUCUUUAGACAUGAGGAUCACCCAUGUAAAUAAUUGGACC	1030	92.5	–	–
AAUUUGCACGCAGGAUAUCGAUAUAAAAGCUGACGAGAAGGGCGGUACAUGAGGAUCACCCAUGUGAACGCCGGGUGGUCUCGU	–	–	6.55	9.34
GGAUAGGACAGAGGAUAUACGGAUAGGAUCUACUAUCAAACAAGUCCUACAUGAGGAUCACCCAUGUAGAAGGCUGUCCUAUCG	–	–	16.9	22.1
GACGGAUGUAUAGGAUAUGCUGAGGAUAACUCAGCAGAAGGAUACAUGAGGAUCACCCAUGUAAUAAUAAUAAUAAUAACCGUC	–	–	13.3	24.1
UGUUGUAUUACAGGAUAUCUAGUAUUGUUAUUUAGAGAAGGGUAUUCACAUGAGGAUCACCCAUGUAUAUACGAGGAAGUUGUG	38.4	41.4	–	–
CCGGGCAUCGGCCCAUCUAGGCGAAGAAGGGACACGGCCAAGAUCUCACAUGAGGAUCACCCAUGUCAGGAUAUUUGGUUGGAU	–	–	6.56	10.3
GGUAGCUUCACAGGAUAUGCUAUCCUUUGGGUAGCAGAAGGGUGAUACAUGAGGAUCACCCAUGUGCUGCCAGGGCGUGAGCCC	286	500	–	–
AGAUAGUGGUGAGGAUAUCAGAAUAGAAAGAAAUGAGAAGGCACACAUGAGGAUCACCCAUGUGAGUUCUUGAGAUUACAUGGU	–	–	18.4	34.2
AAAAAAAAUGUGUAGGAUAUCAGUAAAAAUACAUGAGGAUCACCCAUGUUCAAAAAAAAAAAAACUGAGAAGGACGUGGAUGGUCC	79	59.9	–	–
